Most compounds without a hit are left out; they make up all but 1.7% or so of the library.
PP5 inh: inhibitors of human protein phosphatase 5 (PP5) | P53041 | purified PP5c, OMFP substrate fluorescence | inhibition, % at 6.7 µM | 0.18% of 320,000 active | AID 1987;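 active = inhibition above the campaign's mean inhibition across all tested compounds plus 3 SD, cut at about 9.5% in these data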
PP1 inh: PP1-alpha (human) inhibition in PP5 counter-screen | purified PP1alpha, OMFP fluorescence | inhibition, % at 6.7 µM | 0.9% of 320,000 active;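 active = inhibition above the mean inhibition of all tested compounds plus 3 SD, computed separately for each screening campaign, cut at about 15% in these data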
T cell modulator: T cell immune modulators affecting CD8 T cell-vesicle binding; 2C CD8+ T cell-vesicle binding, flow cytometry; active compounds read low; response (vesicle binding), % at 7 µM; 0.068% of 330,000 active;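 active = response, share of CD8 T cells binding vesicles, and their 90th percentile fluorescence all below set limits, cut at about 80% in these data, passing the limit was not always enough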;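 note: values below 100% mean blocked vesicle binding to the CD8+ T cells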
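incubation = binding step 1.5 h, 37 °C, antibody labelling 20 min, ice | test system = 2C mouse CD8+ T cells | read-out basis = percent CD8+ FL2 mean versus row control | controls = Peptide-free naked vesicles (low) and QL9 vesicles with 0.7% DMSO vehicle (high) | detection = flow cytometry of vesicle-bound cells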
m5-HT2A agonist: mouse HTR2A agonism via beta-arrestin recruitment | CHO-K1 mHTR2A beta-arrestin complementation, luminescence; percent of 30 µM serotonin response | activation, % at 7.6 µM | 0.66% of 360,000 active;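 active = activation above a run cutoff, the mean activation of all tested compounds plus 3 SD, cut at about 14% in these data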
GASC-1 inh: blocks human GASC-1 demethylase activity | Q9H3R0 | GST-JMJD2C(1-420) H3K9me3 demethylation, DELFIA europium | inhibition, % at 2.35 µM | 0.069% of 330,000 active | AID 2099;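 active = more than half of a compound's replicate wells show inhibition beyond 50%, single wells judged on their own value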;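 note: signal counts dimethyl H3K9 product captured on neutravidin plate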
Target sequence (Q9H3R0 1-420 limits assumed): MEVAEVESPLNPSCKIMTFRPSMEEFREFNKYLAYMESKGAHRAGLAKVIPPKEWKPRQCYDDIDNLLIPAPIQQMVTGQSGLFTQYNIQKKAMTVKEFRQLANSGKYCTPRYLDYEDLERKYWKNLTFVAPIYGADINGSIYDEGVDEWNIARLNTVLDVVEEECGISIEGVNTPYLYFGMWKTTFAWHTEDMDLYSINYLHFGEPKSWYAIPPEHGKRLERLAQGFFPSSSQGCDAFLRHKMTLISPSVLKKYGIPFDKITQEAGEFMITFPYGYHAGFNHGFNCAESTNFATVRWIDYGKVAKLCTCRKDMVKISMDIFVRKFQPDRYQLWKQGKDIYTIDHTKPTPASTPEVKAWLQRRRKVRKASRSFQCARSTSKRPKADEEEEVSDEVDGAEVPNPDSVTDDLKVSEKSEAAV
Large screens that a line does not name were inactive.

CCCCCC(=O)NCC(C)NC(=O)CCCCC (configuration not stated)	T cell modulator 0.0
Cc1cccc(CC(=O)NCC(=O)NCc2cc(=O)n(C)c(=O)n2C)c1	none
Fc1ccc(CSc2ccc3nnc(-c4ccccn4)n3n2)cc1	none
Cc1ccc(NC(=O)COC(=O)CCc2c[nH]c3ccccc23)c(C)c1	T cell modulator 0.0
C=CCn1c(=NC(=O)c2cc(-c3cccs3)nc3ccccc23)sc2cc(S(N)(=O)=O)ccc21	PP1 inh 16.1
C=CCNC(=S)Nc1sc2c(c1C(N)=O)CCCC2	T cell modulator 47.1
O=C(/C=C/c1ccccc1)c1cc(Br)ccc(=O)c1O	PP1 inh 16.8
COC(=O)c1c(C(=O)c2ccc(Br)cc2)n(C)c2ccccc12	none
Cc1ccc(-c2nnn(CC(=O)Nc3ccc(S(=O)(=O)N4CCC(C)CC4)cc3)n2)cc1	PP1 inh 16
CCOc1ccccc1NC(=O)CCNC(=O)c1ccc(Cl)cc1	none (no result: GASC-1 inh)
O=C(Nc1cccnc1)c1cc(-c2cccc(Br)c2)nc2ccccc12	none
COc1ccc(C(C)(O)c2nc(-c3cccs3)cs2)cc1 (configuration not stated)	none (no result: PP5 inh, PP1 inh, T cell modulator, GASC-1 inh)
S=c1[nH]nc(-c2ccccn2)n1/N=C/c1ccc(Br)s1	PP1 inh 17.0
CCOC(=O)N1CCN(C(=O)c2ccc(CS(=O)Cc3ccc(C)cc3)o2)CC1 (configuration not stated)	T cell modulator 43
Cc1oc(-c2ccc(F)cc2)cc1-c1nn2c(-c3ccoc3C)nnc2s1	PP1 inh 15.4
CS(=O)(=O)N1Cc2cc(C(=O)NCC3CC3)nc(-c3cccc(-c4cccnc4)c3)c2[C@H]1CCO	none (no result: PP5 inh, PP1 inh, T cell modulator, GASC-1 inh)
CCCCCCn1cc(C(=O)O)c(=O)c2cc(F)c(N3CCN(C)CC3)cc21	m5-HT2A agonist 16
CCc1ccc(CN(C)CC(O)COc2cccc3ccccc23)cc1 (configuration not stated)	none
C#CCOCCOCCOCCNc1nc(N2CCOCC2)nc(N2CCN(C(=O)CCCCCCCCCCNC(=O)[C@H]([C@@H](C)CC)n3cc(CCCCN=C(N)N)nn3)CC2)n1	PP1 inh 15 (no result: GASC-1 inh)
CC1=Nc2ccccc2N=C(NC(=O)CN2CCN(c3ccc(F)cc3)CC2)C1c1ccccc1 (configuration not stated)	none
Cc1ccc2nc(N3C(=O)C(O)=C(C(=O)c4ccco4)C3c3ccc(O)cc3)sc2c1 (configuration not stated)	PP1 inh 15
CCc1nc(N2CCN(S(=O)(=O)c3ccc(Br)cc3)CC2)c2c(C)c(C)sc2n1	none
COc1ccccc1CNC(=O)C(=O)NCC1OCCCN1S(=O)(=O)c1cccs1 (configuration not stated)	m5-HT2A agonist 16.6
COc1ccc(NC(=O)C2CCCCN2N)cc1OCC(C)C (configuration not stated)	GASC-1 inh 80
CSCCC(NS(=O)(=O)c1ccccc1F)C(=O)NCc1cccnc1 (configuration not stated)	none
CN1OC[C@@H]2CN(Cc3ccccc3)[C@H](c3cccc(Oc4ccccc4)c3)C[C@@H]21	none (no result: PP5 inh, PP1 inh, T cell modulator, GASC-1 inh)
Cc1ccc(C(=O)N2CCN(S(=O)(=O)c3sc(C(=O)O)c(C)c3C(=O)O)CC2)s1	none
CCOC(=O)C1=CNS(=O)(=O)NC1c1ccc(C)cc1 (configuration not stated)	none (no result: PP5 inh, PP1 inh, T cell modulator, GASC-1 inh)
Oc1c(Cl)cc(CN2CCOCC2)c2cccnc12	none
O=C(Nc1nc(OCCN2CCCC2=O)cnc1/C=C\c1ccccc1)c1cc2ccccc2s1	none (no result: PP5 inh, PP1 inh, T cell modulator, GASC-1 inh)
O=C(O)c1ccc(CSc2nnc(-c3ccccc3Br)o2)cc1	m5-HT2A agonist 16
CC(C)Cn1c(SCC(=O)Nc2cc(Cl)c(Cl)cc2Cl)nc(O)cc1=O	none
CC1CCN(S(=O)(=O)c2ccc(NC(=O)Cn3nnc(-c4ccccc4)n3)cc2)CC1	PP1 inh 17
CC1CC/C(=C\c2ccc3c(c2)OCO3)C(=O)/C1=C/c1ccc2c(c1)OCO2 (configuration not stated)	PP1 inh 17
CCNC(=O)N1C[C@H]2CON(C)[C@H]2C[C@H]1c1ccccc1Br	none (no result: PP5 inh, PP1 inh, T cell modulator, GASC-1 inh)
COc1cccc(NC(=O)c2ccccc2Br)c1	none
CCOC(=O)c1sc(-c2ccc(C(F)(F)F)cc2)nc1O	PP1 inh 16.6
COc1ccccc1C1NC(=O)NC(C)=C1C(=O)OC1CCCCC1 (configuration not stated)	m5-HT2A agonist 15
CCCCCCCCOC(=O)c1c(CSC(=N)N)n(C)c2cc(Br)c(OC(C)=O)cc12	PP1 inh 17
Cc1ccc(Cn2nnc3c(=O)[nH]c(C4CCN(S(=O)(=O)c5ccc(S(=O)(=O)NC6CC6)cc5)CC4)nc32)cc1	PP1 inh 17
CC(C)=CCN1CCN(Cc2cn[nH]c2C2CCCCC2)CC1CCO (configuration not stated)	GASC-1 inh 53.3 (no result: m5-HT2A agonist)
COc1ccc(CNC(=O)c2ccc3ccccc3n2)cc1	PP1 inh 17.1
COc1ccc(/C=C(/CC(=O)NCc2ccc(Cl)cc2)c2nc3ccccc3s2)cc1	PP1 inh 15
O=[N+]([O-])c1cc(C(F)(F)F)ccc1N1CCC(O)CC1	none
COc1cc2c(cc1OC)C1(CCCC1)CNC2c1cccc([N+](=O)[O-])c1 (configuration not stated)	none
Cc1nn(-c2ccccc2)c(C)c1NC(=O)COC(=O)CC(C)c1ccccc1 (configuration not stated)	none
COc1ccc(/C=C/C(=O)Nc2ccc(N3CCOCC3)cc2)cc1	none
CCCS(=O)(=O)NC(=O)C1(C)CCN(C(=O)c2ccc(OC(F)F)cc2)C1 (configuration not stated)	none (no result: PP5 inh, PP1 inh, T cell modulator, GASC-1 inh)
CCCn1c(=O)c(C(=O)Nc2cccc(C)n2)c(O)c2ccccc21	none
Cn1c(=O)c2c(ncn2CCOC(=O)C(C)(C)Oc2ccc(Cl)cc2)n(C)c1=O	none (no result: PP5 inh, PP1 inh, T cell modulator, GASC-1 inh)
Cc1ccc2nc(N3C(=O)C(O)=C(C(=O)c4ccc(C)o4)C3c3ccco3)sc2c1 (configuration not stated)	PP1 inh 16
C[C@@H]1CN([C@@H](C)CO)C(=O)c2cc(Br)cnc2O[C@@H]1CN(C)Cc1cncnc1	none (no result: PP5 inh, PP1 inh, T cell modulator, GASC-1 inh)
COc1ccc(/C=C(/CC(=O)Nc2ccccc2)c2nc3ccccc3s2)cc1	none
Cc1ccc(CSc2ccc3nnc(-c4ccccn4)n3n2)cc1	PP1 inh 16
O=S(=O)(Nc1cccc(-c2ccc(N3CCCCCC3)nn2)c1)c1ccc(C(F)(F)F)cc1	PP1 inh 17

High-throughput results deposited in PubChem by several laboratories.
